# Assay results from ChEMBL document CHEMBL3797186, “Single Residue Substitutions That Confer Voltage-Gated Sodium Ion Channel Subtype Selectivity in the NaV1.7 Inhibitory Peptide GpTx-1” (J Med Chem, 2016).
# Positions of bridges follow the written chain, without caps; N, C: chain ends. Residues, ends and D or L forms follow the SMILES beside them.
# Molecular target: Sodium channel protein type 5 subunit alpha (Homo sapiens, UniProt Q14524)
# Assay: Inhibition of human Nav1.5 expressed in HEK293 cells assessed as inward peak current by ion-works quattro patch clamp electrophysiology method
# Assay type: cell-based
# Summary of the method: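 Stable HEK293 line expressing human NaV1.5, recorded by population patch clamp on the IonWorks Quattro.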
# Chain of Sodium channel protein type 5 subunit alpha (Q14524 whole entry): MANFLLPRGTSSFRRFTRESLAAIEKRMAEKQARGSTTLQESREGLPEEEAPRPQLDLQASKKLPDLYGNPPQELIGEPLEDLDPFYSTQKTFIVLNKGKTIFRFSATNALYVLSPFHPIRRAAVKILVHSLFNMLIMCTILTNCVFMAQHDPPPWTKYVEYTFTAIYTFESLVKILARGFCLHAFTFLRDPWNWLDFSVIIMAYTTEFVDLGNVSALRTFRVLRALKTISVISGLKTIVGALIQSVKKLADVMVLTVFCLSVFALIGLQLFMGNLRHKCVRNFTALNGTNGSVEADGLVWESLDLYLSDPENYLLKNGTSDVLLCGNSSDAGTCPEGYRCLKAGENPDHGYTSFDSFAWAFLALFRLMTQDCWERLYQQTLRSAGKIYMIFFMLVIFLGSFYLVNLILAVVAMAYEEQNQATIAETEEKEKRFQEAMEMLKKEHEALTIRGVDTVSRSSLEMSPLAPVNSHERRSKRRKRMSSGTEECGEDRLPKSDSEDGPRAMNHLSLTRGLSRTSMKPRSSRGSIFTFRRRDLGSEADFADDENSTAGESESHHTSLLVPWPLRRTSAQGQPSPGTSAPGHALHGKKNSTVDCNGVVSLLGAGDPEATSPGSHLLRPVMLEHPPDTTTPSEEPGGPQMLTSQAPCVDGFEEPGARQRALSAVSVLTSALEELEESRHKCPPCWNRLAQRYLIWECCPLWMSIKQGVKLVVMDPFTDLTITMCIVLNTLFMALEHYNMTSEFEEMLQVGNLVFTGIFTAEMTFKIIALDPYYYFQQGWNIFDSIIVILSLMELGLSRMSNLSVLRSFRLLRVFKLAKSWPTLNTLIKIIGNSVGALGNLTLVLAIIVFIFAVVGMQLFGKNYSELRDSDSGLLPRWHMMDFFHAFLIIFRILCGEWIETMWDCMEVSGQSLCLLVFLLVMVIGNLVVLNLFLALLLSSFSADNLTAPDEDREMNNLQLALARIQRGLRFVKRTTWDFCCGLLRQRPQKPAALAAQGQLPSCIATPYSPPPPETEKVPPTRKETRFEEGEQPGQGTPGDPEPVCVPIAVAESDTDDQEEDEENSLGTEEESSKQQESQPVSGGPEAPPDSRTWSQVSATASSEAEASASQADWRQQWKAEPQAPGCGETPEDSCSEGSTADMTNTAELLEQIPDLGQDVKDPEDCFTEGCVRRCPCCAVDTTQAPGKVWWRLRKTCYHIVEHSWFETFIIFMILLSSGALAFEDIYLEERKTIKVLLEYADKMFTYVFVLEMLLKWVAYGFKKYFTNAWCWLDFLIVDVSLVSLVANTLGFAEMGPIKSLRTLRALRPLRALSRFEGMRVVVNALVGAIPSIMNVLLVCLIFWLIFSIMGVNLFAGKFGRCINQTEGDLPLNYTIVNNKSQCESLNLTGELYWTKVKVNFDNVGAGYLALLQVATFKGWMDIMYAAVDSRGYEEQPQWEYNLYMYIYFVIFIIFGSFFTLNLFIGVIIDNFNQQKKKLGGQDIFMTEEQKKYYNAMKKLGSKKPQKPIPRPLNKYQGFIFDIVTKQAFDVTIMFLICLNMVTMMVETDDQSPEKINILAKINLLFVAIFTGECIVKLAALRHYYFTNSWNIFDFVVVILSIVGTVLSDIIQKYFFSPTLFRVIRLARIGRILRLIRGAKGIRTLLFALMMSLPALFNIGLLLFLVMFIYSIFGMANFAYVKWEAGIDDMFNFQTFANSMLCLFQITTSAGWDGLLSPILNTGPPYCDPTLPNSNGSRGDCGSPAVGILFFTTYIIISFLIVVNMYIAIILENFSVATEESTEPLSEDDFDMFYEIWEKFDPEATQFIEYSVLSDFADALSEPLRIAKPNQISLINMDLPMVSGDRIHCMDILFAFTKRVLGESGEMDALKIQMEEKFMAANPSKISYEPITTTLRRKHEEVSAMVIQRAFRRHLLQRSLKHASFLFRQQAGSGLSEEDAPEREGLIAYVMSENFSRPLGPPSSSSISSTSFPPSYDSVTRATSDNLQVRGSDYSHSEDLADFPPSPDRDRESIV
row,Compound,IC50 [µM]
1,"CC[C@H](C)[C@@H]1NC(=O)[C@@H]2CSSC[C@@H]3NC(=O)[C@H](C(C)C)NC(=O)[C@H](CC(C)C)NC(=O)[C@H](CC(N)=O)NC(=O)[C@@H]4CCCN4C(=O)[C@H](CCCNC(=N)N)NC(=O)[C@H](CSSC[C@H](NC(=O)[C@@H](N)CC(=O)O)C(=O)N[C@@H](CC(C)C)C(=O)NCC(=O)N[C@@H](Cc4ccccc4)C(=O)N[C@@H](CCSC)C(=O)N[C@@H](CCCNC(=N)N)C(=O)N[C@@H](CCCCN)C(=O)N2)NC(=O)[C@H](CSSC[C@@H](C(=O)N[C@@H](CCCCN)C(=O)N[C@@H](Cc2ccc(O)cc2)C(=O)N[C@H](C(=O)N[C@@H](Cc2ccccc2)C(N)=O)C(C)C)NC(=O)[C@H](Cc2c[nH]c4ccccc24)NC(=O)[C@H](CCCCN)NC(=O)[C@H](CCCCN)NC(=O)[C@H]([C@@H](C)O)NC(=O)[C@H](CCCNC(=N)N)NC(=O)[C@H](CO)NC3=O)NC(=O)[C@H](CCCCN)NC(=O)[C@H](CC(=O)O)NC(=O)[C@H](CC(N)=O)NC(=O)[C@H](CC(=O)O)NC(=O)[C@@H]2CCCN2C1=O (H-DCLGFMRKCIPDNDKCCRPNLVCSRTKKWCKYVF-NH2; disulfide 2-17, 9-23, 16-30)",> 5
2,"CC[C@H](C)[C@@H]1NC(=O)[C@@H]2CSSC[C@@H]3NC(=O)[C@H](C(C)C)NC(=O)[C@H](CC(C)C)NC(=O)[C@H](CC(N)=O)NC(=O)[C@@H]4CCCN4C(=O)[C@H](CCCNC(=N)N)NC(=O)[C@H](CSSC[C@H](NC(=O)[C@@H](N)CC(=O)O)C(=O)N[C@@H](CC(C)C)C(=O)NCC(=O)N[C@@H](Cc4ccccc4)C(=O)N[C@@H](CCSC)C(=O)N[C@@H](CCCNC(=N)N)C(=O)N[C@@H](CCCCN)C(=O)N2)NC(=O)[C@H](CSSC[C@@H](C(=O)N[C@@H](CCCCN)C(=O)N[C@@H](Cc2ccc(O)cc2)C(=O)N[C@H](C(N)=O)C(C)C)NC(=O)[C@H](Cc2c[nH]c4ccccc24)NC(=O)[C@H](CCCCN)NC(=O)[C@H](Cc2cnc[nH]2)NC(=O)[C@H]([C@@H](C)O)NC(=O)[C@H](CCCNC(=N)N)NC(=O)[C@H](CO)NC3=O)NC(=O)[C@H](CCCCN)NC(=O)[C@H](CC(=O)O)NC(=O)[C@H](CC(N)=O)NC(=O)[C@H](CC(=O)O)NC(=O)[C@@H]2CCCN2C1=O (H-DCLGFMRKCIPDNDKCCRPNLVCSRTHKWCKYV-NH2; disulfide 2-17, 9-23, 16-30)",> 5
3,"CC[C@H](C)[C@@H]1NC(=O)[C@@H]2CSSC[C@@H]3NC(=O)[C@H](C(C)C)NC(=O)[C@H](CC(C)C)NC(=O)[C@H](CC(N)=O)NC(=O)[C@@H]4CCCN4C(=O)[C@H](CCCNC(=N)N)NC(=O)[C@H](CSSC[C@H](NC(=O)[C@@H](N)CC(=O)O)C(=O)N[C@@H](CC(C)C)C(=O)NCC(=O)N[C@@H](Cc4ccccc4)C(=O)N[C@@H](CCSC)C(=O)N[C@@H](CCCNC(=N)N)C(=O)N[C@@H](CCCCN)C(=O)N2)NC(=O)[C@H](CSSC[C@@H](C(=O)N[C@@H](CCCCN)C(=O)N[C@@H](Cc2ccc(O)cc2)C(=O)N[C@H](C(=O)N[C@@H](Cc2ccccc2)C(N)=O)C(C)C)NC(=O)[C@H](Cc2c[nH]c4ccccc24)NC(=O)[C@H](CCCCN)NC(=O)[C@H](Cc2cnc[nH]2)NC(=O)[C@H]([C@@H](C)O)NC(=O)[C@H](CCCNC(=N)N)NC(=O)[C@H](CO)NC3=O)NC(=O)[C@H](CCCCN)NC(=O)[C@H](CC(=O)O)NC(=O)[C@H](CC(N)=O)NC(=O)[C@H](CCCCN)NC(=O)[C@@H]2CCCN2C1=O (H-DCLGFMRKCIPKNDKCCRPNLVCSRTHKWCKYVF-NH2; disulfide 2-17, 9-23, 16-30)",> 4.7
4,"CC[C@H](C)[C@@H]1NC(=O)[C@@H]2CSSC[C@@H]3NC(=O)[C@H](C(C)C)NC(=O)[C@H](CC(C)C)NC(=O)[C@H](CC(N)=O)NC(=O)[C@@H]4CCCN4C(=O)[C@H](CCCNC(=N)N)NC(=O)[C@H](CSSC[C@H](NC(=O)[C@@H](N)CCCNC(=N)N)C(=O)N[C@@H](CC(C)C)C(=O)NCC(=O)N[C@@H](Cc4ccccc4)C(=O)N[C@@H](CCSC)C(=O)N[C@@H](CCCNC(=N)N)C(=O)N[C@@H](CCCCN)C(=O)N2)NC(=O)[C@H](CSSC[C@@H](C(=O)N[C@@H](CCCCN)C(=O)N[C@@H](Cc2ccc(O)cc2)C(=O)N[C@H](C(=O)N[C@@H](Cc2ccccc2)C(N)=O)C(C)C)NC(=O)[C@H](Cc2c[nH]c4ccccc24)NC(=O)[C@H](CCCCN)NC(=O)[C@H](Cc2cnc[nH]2)NC(=O)[C@H]([C@@H](C)O)NC(=O)[C@H](CCCNC(=N)N)NC(=O)[C@H](CO)NC3=O)NC(=O)[C@H](CCCCN)NC(=O)[C@H](CC(=O)O)NC(=O)[C@H](CC(N)=O)NC(=O)[C@H](CC(=O)O)NC(=O)[C@@H]2CCCN2C1=O (H-RCLGFMRKCIPDNDKCCRPNLVCSRTHKWCKYVF-NH2; disulfide 2-17, 9-23, 16-30)",> 5
5,"CC[C@H](C)[C@@H]1NC(=O)[C@@H]2CSSC[C@@H]3NC(=O)[C@H](C(C)C)NC(=O)[C@H](CC(C)C)NC(=O)[C@H](CC(N)=O)NC(=O)[C@@H]4CCCN4C(=O)[C@H](CCCNC(=N)N)NC(=O)[C@H](CSSC[C@H](NC(=O)[C@@H](N)CC(=O)O)C(=O)N[C@@H](CC(C)C)C(=O)NCC(=O)N[C@@H](Cc4ccccc4)C(=O)N[C@@H](CCSC)C(=O)N[C@@H](CCCNC(=N)N)C(=O)N[C@@H](CCCCN)C(=O)N2)NC(=O)[C@H](CSSC[C@@H](C(=O)N[C@@H](CCCCN)C(=O)N[C@@H](Cc2ccc(O)cc2)C(=O)N[C@H](C(=O)N[C@@H](Cc2ccccc2)C(N)=O)C(C)C)NC(=O)[C@H](Cc2c[nH]c4ccccc24)NC(=O)[C@H](CCCCN)NC(=O)[C@H](Cc2cnc[nH]2)NC(=O)[C@H]([C@@H](C)O)NC(=O)[C@H](CCCNC(=N)N)NC(=O)[C@H](CO)NC3=O)NC(=O)[C@H](CCCCN)NC(=O)[C@H](CC(=O)O)NC(=O)[C@H](CCCCN)NC(=O)[C@H](CC(=O)O)NC(=O)[C@@H]2CCCN2C1=O (H-DCLGFMRKCIPDKDKCCRPNLVCSRTHKWCKYVF-NH2; disulfide 2-17, 9-23, 16-30)",> 5
6,"CC[C@H](C)[C@@H]1NC(=O)[C@@H]2CSSC[C@@H]3NC(=O)[C@H](C(C)C)NC(=O)[C@H](CC(C)C)NC(=O)[C@H](CC(N)=O)NC(=O)[C@@H]4CCCN4C(=O)[C@H](CCCNC(=N)N)NC(=O)[C@H](CSSC[C@H](NC(=O)[C@@H](N)CC(=O)O)C(=O)N[C@@H](CC(C)C)C(=O)NCC(=O)N[C@@H](Cc4ccccc4)C(=O)N[C@@H](CCSC)C(=O)N[C@@H](CCCNC(=N)N)C(=O)N[C@@H](CCCCN)C(=O)N2)NC(=O)[C@H](CSSC[C@@H](C(=O)N[C@@H](CCCCN)C(=O)N[C@@H](Cc2ccc(O)cc2)C(=O)N[C@H](C(=O)N[C@@H](Cc2ccccc2)C(N)=O)C(C)C)NC(=O)[C@H](Cc2c[nH]c4ccccc24)NC(=O)[C@H](CCCCN)NC(=O)[C@H](Cc2c[nH]c4ccccc24)NC(=O)[C@H]([C@@H](C)O)NC(=O)[C@H](CCCNC(=N)N)NC(=O)[C@H](CO)NC3=O)NC(=O)[C@H](CCCCN)NC(=O)[C@H](CC(=O)O)NC(=O)[C@H](CC(N)=O)NC(=O)[C@H](CC(=O)O)NC(=O)[C@@H]2CCCN2C1=O (H-DCLGFMRKCIPDNDKCCRPNLVCSRTWKWCKYVF-NH2; disulfide 2-17, 9-23, 16-30)",> 5
